Data: ChEMBL document CHEMBL1157421, “Tenacigenin B derivatives reverse P-glycoprotein-mediated multidrug resistance inHepG2/Dox cells” (J Nat Prod, 2008)
The source made the active and inactive calls. The calls are words filed in the database; no cut-off is given here.

Tests used:
HepG2 [1] = assay: Growth inhibition of doxorubicin-sensitive human HepG2 cells at 80 uM; assay type: functional
Summary of the method: (§1)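 SRB growth assay. HepG2 and HepG2/Dox cells were grown in RPMI 1640 with 10% FBS at 37 °C and 5% CO2; resistant cells were kept drug-free for at least 7 days before use. IC50 was taken from the SRB assay, with at least three repeats, reported as mean ± SD.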

HepG2/Dox [2] = assay: Reversal of P-glycoprotein-mediated multidrug resistance in human HepG2/Dox cells assessed as increase in sensitivity at 25.2 uM in presence of doxorubicin; assay type: cell-based
Summary of the method: (§2)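 SRB growth-inhibition assay in HepG2 or doxorubicin-selected Pgp-overexpressing HepG2/Dox cells. Cells grown in RPMI 1640 with 10% FBS at 37 °C, 5% CO2. HepG2/Dox cells kept in 1.2 µM doxorubicin and grown drug-free for at least 7 days before use. IC50 of anticancer drug determined with or without modulator. Sensitivity fold = IC50 ratio. At least three repeats, mean ± SD.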

[3] = Effect on doxorubicin-induced cell cycle arrest in multidrug resistance human HepG2/Dox cells assessed as accumulation in G2/M phase at 20 ug/ml; assay type: functional
Summary of the method: (§3)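 Flow-cytometric cell-cycle profiling. About 2 × 10^5 cells were seeded per dish and left overnight, then exposed to medium with or without drug for 48 h. Cells were fixed in 70% EtOH at -20 °C overnight and treated with RNase A (100 µg/mL, 37 °C, 30 min). They were then stained with propidium iodide (40 µg/mL final) at room temperature for 5-10 min and read on a FACSCalibur.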

HepG2/Dox [4] = assay: Effect on P-glycoprotein expression in multidrug resistance human HepG2/Dox cells at 20 ug/ml after 72 hrs; assay type: functional, cell-based
Summary of the method: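 Western blot for Pgp. HepG2/Dox cells were incubated with 0, 5, 10 or 20 µg/mL test agent for 72 h, with untreated HepG2 as comparator. Lysates (50 µg total protein) were resolved on 10% SDS-PAGE and Pgp was detected by antibody labeling.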

[5] = Cell cycle arrest in multidrug resistant human HepG2/Dox cells assessed as accumulation in G2/M phase at 20 ug/ml; assay type: functional, cell-based; summary of the method: as §3
HepG2/Dox [6] = assay: Reversal of P-glycoprotein-mediated multidrug resistance in human HepG2/Dox cells assessed as increase in sensitivity at 12.6 uM in presence of doxorubicin; assay type: cell-based; summary of the method: as §2
[7] = Increase in doxorubicin uptake in multidrug resistance human HepG2/Dox cells assessed as cellular fluorescence at 10 ug/ml; assay type: functional
Summary of the method: (§4)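 Doxorubicin accumulation. About 1 × 10^6 HepG2/Dox cells in medium were given 10 µM doxorubicin with or without test agent and held at 37 °C for 40 min. Cells were washed in ice-cold PBS and fluorescence was read by flow cytometry. Increase (%) = 100 × (FT − FC)/FC; verapamil 10 µM served as positive control. Three experiments, mean ± SD.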

HepG2 [8] = assay: Reversal of P-glycoprotein-mediated drug resistance in human HepG2 cells assessed as increase in sensitivity at 25.2 uM in presence of puromycin; assay type: cell-based; summary of the method: as §2
[9] = Increase in doxorubicin uptake in multidrug resistance human HepG2/Dox cells assessed as cellular fluorescence at 40 ug/ml; assay type: functional; summary of the method: as §4
[10] = Effect on doxorubicin-induced cell cycle arrest in multidrug resistance human HepG2/Dox cells assessed as accumulation in subG1 phase at 5 ug/ml; assay type: functional; summary of the method: as §3
[11] = Cell cycle arrest in multidrug resistant human HepG2/Dox cells assessed as accumulation in G0/G1 phase at 20 ug/ml; assay type: functional, cell-based; summary of the method: as §3
[12] = Growth inhibition of multidrug resistant human HepG2/Dox cells at 80 uM; assay type: functional; summary of the method: as §1
HepG2/Dox [13] = assay: Inhibition of Pgp-mediated Rh123 accumulation in multidrug resistance human HepG2/Dox cells at 80 ug/ml; assay type: cell-based
Summary of the method: (§5)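 Rh-123 efflux. About 1 × 10^6 HepG2/Dox cells were loaded with 5 µg/mL Rh-123 at 37 °C for 1 h and washed in ice-cold PBS. They then effluxed for 1 h at 37 °C in dye-free medium with 0-80 µg/mL test agent, and retained fluorescence was read by flow cytometry. Percentage increase over control was calculated; verapamil 15 µM served as positive control. Three experiments, mean ± SD.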

[14] = Effect on doxorubicin-induced cell cycle arrest in multidrug resistance human HepG2/Dox cells assessed as accumulation in G2/M phase at 5 ug/ml; assay type: functional; summary of the method: as §3
[15] = Effect on doxorubicin-induced cell cycle arrest in multidrug resistance human HepG2/Dox cells assessed as accumulation in G0/G1 phase at 20 ug/ml; assay type: functional; summary of the method: as §3
[16] = Effect on doxorubicin-induced cell cycle arrest in multidrug resistance human HepG2/Dox cells assessed as accumulation in G2/M phase at 10 ug/ml; assay type: functional; summary of the method: as §3
[17] = Effect on doxorubicin-induced cell cycle arrest in multidrug resistance human HepG2/Dox cells assessed as accumulation in S phase at 20 ug/ml; assay type: functional; summary of the method: as §3
[18] = Increase in doxorubicin uptake in multidrug resistance human HepG2/Dox cells assessed as cellular fluorescence at 20 ug/ml; assay type: functional; summary of the method: as §4
HepG2/Dox [19] = assay: Reversal of P-glycoprotein-mediated multidrug resistance in human HepG2/Dox cells assessed as increase in sensitivity at 25.2 uM in presence of paclitaxel; assay type: cell-based; summary of the method: as §2
[20] = Cell cycle arrest in multidrug resistant human HepG2/Dox cells assessed as accumulation in S phase at 20 ug/ml; assay type: functional, cell-based; summary of the method: as §3
HepG2 [21] = assay: Reversal of P-glycoprotein-mediated drug resistance in human HepG2 cells assessed as increase in sensitivity at 25.2 uM in presence of vinblastine; assay type: cell-based; summary of the method: as §2
HepG2 [22] = assay: Reversal of P-glycoprotein-mediated drug resistance in human HepG2 cells assessed as increase in sensitivity at 25.2 uM in presence of doxorubicin; assay type: cell-based; summary of the method: as §2
HepG2 [23] = assay: Reversal of P-glycoprotein-mediated drug resistance in human HepG2 cells assessed as increase in sensitivity at 25.2 uM in presence of paclitaxel; assay type: cell-based; summary of the method: as §2
HepG2/Dox [24] = assay: Inhibition of Pgp-mediated Rh123 accumulation in multidrug resistance human HepG2/Dox cells at 40 ug/ml; assay type: cell-based; summary of the method: as §5
[25] = Effect on doxorubicin-induced cell cycle arrest in multidrug resistance human HepG2/Dox cells assessed as accumulation in S phase at 5 ug/ml; assay type: functional; summary of the method: as §3
[26] = Effect on doxorubicin-induced cell cycle arrest in multidrug resistance human HepG2/Dox cells assessed as accumulation in S phase at 10 ug/ml; assay type: functional; summary of the method: as §3
[27] = Effect on doxorubicin-induced cell cycle arrest in multidrug resistance human HepG2/Dox cells assessed as accumulation in subG1 phase at 20 ug/ml; assay type: functional; summary of the method: as §3
HepG2/Dox [28] = assay: Reversal of P-glycoprotein-mediated multidrug resistance in human HepG2/Dox cells assessed as increase in sensitivity at 12.6 uM in presence of puromycin; assay type: cell-based; summary of the method: as §2
[29] = Effect on doxorubicin-induced cell cycle arrest in multidrug resistance human HepG2/Dox cells assessed as accumulation in G0/G1 phase at 5 ug/ml; assay type: functional; summary of the method: as §3
HepG2/Dox [30] = assay: Reversal of P-glycoprotein-mediated multidrug resistance in human HepG2/Dox cells assessed as increase in sensitivity at 12.6 uM in presence of paclitaxel; assay type: cell-based; summary of the method: as §2
[31] = Effect on doxorubicin-induced cell cycle arrest in multidrug resistance human HepG2/Dox cells assessed as accumulation in subG1 phase at 10 ug/ml; assay type: functional; summary of the method: as §3
HepG2/Dox [32] = assay: Reversal of P-glycoprotein-mediated multidrug resistance in human HepG2/Dox cells assessed as increase in sensitivity at 25.2 uM in presence of puromycin; assay type: cell-based; summary of the method: as §2
[33] = Cell cycle arrest in multidrug resistant human HepG2/Dox cells assessed as accumulation in subG1 phase at 20 ug/ml; assay type: functional, cell-based; summary of the method: as §3
HepG2/Dox [34] = assay: Reversal of P-glycoprotein-mediated multidrug resistance in human HepG2/Dox cells assessed as increase in sensitivity at 25.2 uM in presence of vinblastine; assay type: cell-based; summary of the method: as §2
[35] = Effect on doxorubicin-induced cell cycle arrest in multidrug resistance human HepG2/Dox cells assessed as accumulation in G0/G1 phase at 10 ug/ml; assay type: functional; summary of the method: as §3
HepG2/Dox [36] = assay: Reversal of P-glycoprotein-mediated multidrug resistance in human HepG2/Dox cells assessed as increase in sensitivity at 12.6 uM in presence of vinblastine; assay type: cell-based; summary of the method: as §2

C/C=C(\C)C(=O)O[C@@H]1[C@@H](OC(C)=O)[C@]2(C)[C@H](C(C)=O)CC[C@@]23O[C@]32CC[C@H]3C[C@@H](O[C@H]4C[C@@H](OC)[C@H](O[C@@H]5O[C@H](C)[C@@H](O)[C@@H](OC)[C@H]5O)[C@@H](C)O4)CC[C@]3(C)[C@@H]12 [TENACISSIMOSIDE A]
inhibition at 80 µM (HepG2 [1]): 50%
Ratio IC50 (HepG2/Dox [2]): 17.9
Activity [3]: 73%
Activity (HepG2/Dox [4]): inactive
Activity [5]: 32%
Ratio IC50 (HepG2/Dox [6]): 7.8
Activity [7]: 18%
Ratio IC50 (HepG2 [8]): 1.1
Activity [9]: 41%
Activity [10]: 3.5%
Activity [11]: 49.3%
inhibition at 80 µM [12]: 50%
inhibition (HepG2/Dox [13]): 90%
Activity [14]: 44.2%
Activity [15]: 8.9%
Activity [16]: 63.6%
Activity [17]: 5.1%
Activity [18]: 28%
Ratio IC50 (HepG2/Dox [19]): 5.8
Activity [20]: 7.2%
Ratio IC50 (HepG2 [21]): 1.1
Ratio IC50 (HepG2 [22]): 1.1
Ratio IC50 (HepG2 [23]): 1.1
inhibition (HepG2/Dox [24]): 50%
Activity [25]: 6.8%
Activity [26]: 6.3%
Activity [27]: 7.6%
Ratio IC50 (HepG2/Dox [28]): 7
Activity [29]: 39.8%
Ratio IC50 (HepG2/Dox [30]): 4.7
Activity [31]: 3.5%
Ratio IC50 (HepG2/Dox [32]): 11.2
Activity [33]: 3%
Ratio IC50 (HepG2/Dox [34]): 10
Activity [35]: 24.9%
Ratio IC50 (HepG2/Dox [36]): 2.4
